Experimental data reported in ChEMBL document CHEMBL1125909, “Synthesis of chiral and achiral pyranenamine derivatives. Potent agents with topical ocular antiallergic activity” (J Med Chem, 1991).

How the values were obtained:
[1] = Compound was evaluated for pyranenamine lipophilicity; format: physicochemical; settings: octanol/water
Rattus norvegicus [2] = experiment: Compound was evaluated for the type-I hypersensitivity in rat POA model after intravenous administration.; format: functional; settings: read-out: ID50 (the source's name)
In short: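 Modified Iso method. Rats of 150–200 g were sensitized with three conjunctival injections per eye (bulbar, palpebral, lower) of 50 μL of 1:4-diluted rat IgE anti-ovalbumin antiserum. 24 h later, drug was given IV just before IV challenge with ovalbumin (25 mg/kg) plus Evans blue (12.5 mg/kg in saline). Eyelids and eyeballs were taken at 30 min, extracted in acetone/0.5% sodium sulfate, and read at 620 nm. Result expressed as ID50 (mg/kg).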

Rattus norvegicus [3] = experiment: Compound was evaluated for the type-I hypersensitivity in rat POA model at a concentration of 3% administered topically.; format: functional
In short: (§1)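 Modified Iso passive ocular anaphylaxis in 150–200 g rats. Each eye was sensitized by three conjunctival injections of 50 μL of 1:4-diluted rat IgE anti-ovalbumin antiserum. At 24 h, 10 μL of drug solution was instilled topically 15 min before, just prior to, and 15 min after IV ovalbumin (25 mg/kg) with Evans blue (12.5 mg/kg). At 30 min, eye tissue dye was extracted in acetone/0.5% Na2SO4 and read at 620 nm. Result expressed as % inhibition.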

Rattus norvegicus [4] = experiment: Compound was evaluated for the type-I hypersensitivity in rat POA model at a concentration of 1% administered topically.; format: functional; in short: as §1
Rattus norvegicus [5] = experiment: Compound was evaluated for the type-I hypersensitivity in rat POA model at a concentration of 4% administered topically.; format: functional
In short: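 Modified Iso method. Rats (150–200 g) sensitized with three 50 µL injections per eye (bulbar conjunctiva, palpebral, lower conjunctiva) of 1:4-diluted rat IgE anti-ovalbumin antisera. After 24 h, iv challenge with ovalbumin 25 mg/kg plus Evans blue 12.5 mg/kg. Drug (10 µL) instilled 15 min before, just before and 15 min after challenge. Killed at 30 min; eyelids and eyeballs extracted in acetone/0.5% sodium sulfate; read at 620 nm; % inhibition.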

Rattus norvegicus [6] = experiment: Compound was evaluated for the type-I hypersensitivity in rat POA model at a concentration of 10% administered topically.; format: functional; in short: as §1
Rattus norvegicus [7] = experiment: Compound was evaluated for the type-I hypersensitivity in rat POA model at a concentration of 5% administered topically.; format: functional; in short: as §1

Structure (SMILES)	logP [1]	ED50 (Rattus norvegicus [2])	Inhibition (Rattus norvegicus [3])	Inhibition (Rattus norvegicus [4])	Inhibition (Rattus norvegicus [5])	Inhibition (Rattus norvegicus [6])	Inhibition (Rattus norvegicus [7])
CC(=O)C1=C(O)C(=C(C)Nc2cc(NC(=O)[C@H](O)CO)cc(NC(=O)[C@H](O)CO)c2)C(=O)OC1=O	-2.44	300 mg/kg					
O=C([O-])c1cc(=O)c2c(OCC(O)COc3cccc4oc(C(=O)[O-])cc(=O)c34)cccc2o1.[Na+].[Na+] [CROMOLYN SODIUM]					0%		
CC(=O)c1c(O)c(/C(C)=N/c2cc(NC(=O)CO)cc(NC(=O)CO)c2)c(O)oc1=O	-0.32	30 mg/kg	15%				

The next lines start with results.

logP [1]	Structure (SMILES)	ED50 (Rattus norvegicus [2])	Inhibition (Rattus norvegicus [3])	Inhibition (Rattus norvegicus [4])	Inhibition (Rattus norvegicus [5])	Inhibition (Rattus norvegicus [6])	Inhibition (Rattus norvegicus [7])
-2.44	CC(=O)c1c(O)c(/C(C)=N/c2cc(NC(=O)C(O)CO)cc(NC(=O)C(O)CO)c2)c(O)oc1=O (stereo not given)	60 mg/kg	25%	16%			
-2.44	CC(=O)C1=C(O)C(=C(C)Nc2cc(NC(=O)[C@@H](O)CO)cc(NC(=O)[C@@H](O)CO)c2)C(=O)OC1=O	30 mg/kg	40%			79%	63%
-2.43	CC(=O)c1c(O)c(/C(C)=N/c2cc(NC(=O)C(CO)CO)cc(NC(=O)C(CO)CO)c2)c(O)oc1=O	30 mg/kg	31%	12%			41%
